Broadly, the mortality is the share of the test organisms that died. One may read the inhibition as the share of the control response that was lost under treatment. A low value points to little suppression. A word on the IC50: it is the concentration at which inhibition is half-maximal. Low readings indicate inhibition by little substance, high ones a need for much substance.

One experiment deals with Lipaphis erysimi. Put plainly: In vivo insecticidal activity against apterous adult stage of Lipaphis erysimi (mustard aphids) in chinese cabbage leaves assessed as mortality at 300 mg/l at 25 degC treated for 10 secs measured after 24 hr. It is filed as functional. The procedure, abridged: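 Aphids were reared at 25 (±1) °C, 60 (±5)% RH and a 14 h photoperiod. Acetone stocks at 10 g/L were diluted with water containing 0.1% Triton X-100. Chinese cabbage leaf disks carrying 35 apterous adults were dipped for 10 s, dried, then held at 25 °C. Mortality was scored at 24 h against untreated controls. Three replicates were run, and corrected mortality was calculated.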

The target in experiment [1] is Acetylcholinesterase (Musca domestica) (UniProt Q7YWJ9). As to the kind of experiment: Dual-site binding inhibition of AChE in Musca domestica (house fly) brain at 100 mg/l.
A further experiment has as its target Acetylcholinesterase (Musca domestica, UniProt Q7YWJ9). As to the kind of experiment: Dual-site binding inhibition of AChE in Musca domestica (house fly) brain. It is filed as tissue-based. The procedure, abridged:
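Enzyme was prepared from heads of adult houseflies, females and males in a 1:1 ratio. The inhibition procedure followed previously reported methods.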

Experiment [2] concerns the target Acetylcholinesterase (Musca domestica) (UniProt Q7YWJ9). Put plainly: Ratio of MH IC50 to compound IC50 for AChE in Musca domestica (house fly) brain.
For experiment [3] the target is unchanged. Put plainly: Ratio of MT IC50 to compound IC50 for AChE in Musca domestica (house fly) brain.

Sequence of Acetylcholinesterase (Musca domestica) (Q7YWJ9 1-692): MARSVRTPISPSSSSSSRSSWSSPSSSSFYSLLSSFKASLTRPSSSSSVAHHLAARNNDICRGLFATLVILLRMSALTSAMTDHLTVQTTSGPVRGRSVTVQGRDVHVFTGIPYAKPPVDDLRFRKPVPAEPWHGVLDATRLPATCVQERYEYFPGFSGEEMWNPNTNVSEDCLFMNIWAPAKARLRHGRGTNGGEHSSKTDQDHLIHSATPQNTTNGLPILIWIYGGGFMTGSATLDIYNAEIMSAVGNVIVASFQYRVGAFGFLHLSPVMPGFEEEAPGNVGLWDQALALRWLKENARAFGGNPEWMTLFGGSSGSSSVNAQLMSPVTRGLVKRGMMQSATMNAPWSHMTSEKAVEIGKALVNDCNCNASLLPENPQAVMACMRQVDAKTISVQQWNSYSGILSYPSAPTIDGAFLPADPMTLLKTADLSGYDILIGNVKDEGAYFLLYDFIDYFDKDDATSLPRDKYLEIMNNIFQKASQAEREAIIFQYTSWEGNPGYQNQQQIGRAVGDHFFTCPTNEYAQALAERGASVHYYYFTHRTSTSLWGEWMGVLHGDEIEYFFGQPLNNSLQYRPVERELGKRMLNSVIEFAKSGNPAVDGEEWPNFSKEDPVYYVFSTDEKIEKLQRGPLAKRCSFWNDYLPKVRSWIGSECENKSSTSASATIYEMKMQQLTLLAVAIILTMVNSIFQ
Sequence of Acetylcholinesterase (Q7YWJ9 whole entry): as the sequence (Q7YWJ9 1-692) above

For `CNC(=O)Oc1ccccc1` [PHENYL METHYLCARBAMATE], the mortality at 300 µg/mL in the experiment with Lipaphis erysimi amounted to 76%. The same molecule came in with an inhibition in experiment [1] of 46%. Further, the concentration for half-maximal inhibition (IC50) on Acetylcholinesterase came to 766 µM.

Turning to `CNC(=O)Oc1cccc(OCCCOc2ccc([N+](=O)[O-])cc2)c1`, the mortality at 300 µg/mL in the experiment with Lipaphis erysimi was 89%. In addition, the results for the Ratio IC50 in experiment [2] and in experiment [3] were 11 and 2, respectively. In experiment [1], the inhibition was 69%. At Acetylcholinesterase, this molecule had an IC50 of 70 µM. For `CNC(=O)Oc1ccccc1OC/C=C/COc1ccc(C(F)(F)F)cc1`, the inhibition in experiment [1] is 17%. Consider `CNC(=O)Oc1ccccc1OCCCCOc1ccc(C(F)(F)F)cc1`, for which the inhibition in experiment [1] turned out to be 19%. `CNC(=O)Oc1cccc(OCCCCOc2ccc([N+](=O)[O-])cc2)c1`: the mortality at 300 µg/mL in the experiment on Lipaphis erysimi is 92%. The Ratio IC50 in experiment [2] is 17; in experiment [3] it was 3. The same molecule registered an inhibition in experiment [1] of 80%. In addition, the half-maximal inhibitory concentration (IC50) at Acetylcholinesterase was 46 µM.

In experiment [1], `CN(C)C(=O)Oc1cccc(OC/C=C/COc2ccc(C(F)(F)F)cc2)c1` displayed an inhibition of 13%. On the same count and under the same terms, under `CNC(=O)Oc1ccccc1OCCOc1ccc(C(F)(F)F)cc1` stands 13%.

Regarding `CN(C)C(=O)Oc1ccc(OCCCCOc2ccc(C(F)(F)F)cc2)cc1`, the inhibition in experiment [1] is 6%.

`CNC(=O)Oc1cccc(OC/C=C/COc2ccc(C(F)(F)F)cc2)c1` came in with an inhibition in experiment [1] of 12%. Same read-out and setting: the figure for `CN(C)C(=O)Oc1ccc(OCCOc2ccc(C(F)(F)F)cc2)cc1` is 6%; for `CNC(=O)Oc1cccc(OCCCCOc2ccccc2OC)c1` it is 46%; for `CNC(=O)Oc1ccc(OCCCOc2ccc(C(F)(F)F)cc2)cc1` it is 2%. On the same count and under the same terms, the figure for `CN(C)C(=O)Oc1ccccc1OCCOc1ccc(C(F)(F)F)cc1` is 15%. Same read-out and setting: under `CN(C)C(=O)Oc1ccc(OCCCOc2ccc(C(F)(F)F)cc2)cc1` stands 1%.

In experiment [1], `CNC(=O)Oc1ccc(OCCOc2ccc(C(F)(F)F)cc2)cc1` had an inhibition of 2%. On the same count and under the same terms, under `CN(C)C(=O)Oc1cccc(OCCOc2ccc(C(F)(F)F)cc2)c1` stands 8%; under `CN(C)C(=O)Oc1ccccc1OC/C=C/COc1ccc(C(F)(F)F)cc1`, 7%; under `CN(C)C(=O)Oc1cccc(OCCCOc2ccc(C(F)(F)F)cc2)c1`, 27%. As for `CNC(=O)Oc1cccc(OCCCCOc2cccc([N+](=O)[O-])c2)c1`, in the experiment on Lipaphis erysimi, the mortality at 300 µg/mL was 98%. Also, the figures for the Ratio IC50 in experiment [2] and in experiment [3] were 62 and 12, respectively. The inhibition in experiment [1] was determined as 92%. The same molecule yielded an IC50 on Acetylcholinesterase of 12 µM.

In turn, `CN(C)C(=O)Oc1cccc(OCCCCOc2ccc(C(F)(F)F)cc2)c1` displayed an inhibition in experiment [1] of 20%. With `CNC(=O)Oc1cccc(C)c1` [METOLCARB], in the experiment with Lipaphis erysimi, the mortality at 300 µg/mL is 97%. The same molecule registered an IC50 on Acetylcholinesterase of 150 µM.

Turning to `CNC(=O)Oc1cccc(OCCCCOc2ccc(Cl)cc2)c1`, the inhibition in experiment [1] stood at 30%. In the case of `CNC(=O)Oc1cccc(OCCCCOc2ccc(C(F)(F)F)cc2)c1`, the mortality at 300 µg/mL in the experiment with Lipaphis erysimi worked out at 92%. Further, the results for the Ratio IC50 in experiment [2] and in experiment [3] were 7 and 1, respectively. In experiment [1], this molecule showed an inhibition of 62%. The same molecule registered an IC50 at Acetylcholinesterase of 107 µM. As for `CNC(=O)Oc1ccc(OCCCCOc2ccc(C(F)(F)F)cc2)cc1`, in experiment [1], the inhibition worked out at 4%. As to `CNC(=O)Oc1cccc(OCCCCOc2ccccc2[N+](=O)[O-])c1`, the mortality at 300 µg/mL in the experiment on Lipaphis erysimi stood at 93%. The results for the Ratio IC50 in experiment [2] and in experiment [3] were 13 and 2, respectively. In experiment [1], this molecule displayed an inhibition of 80%. This molecule also returned an IC50 at Acetylcholinesterase of 61 µM.

Regarding `CN(C)C(=O)Oc1ccccc1OCCCCOc1ccc(C(F)(F)F)cc1`, the inhibition in experiment [1] is 7%. On to `CNC(=O)Oc1cccc(OCCCOc2ccc(C(F)(F)F)cc2)c1`, for which, in the experiment with Lipaphis erysimi, the mortality at 300 µg/mL was found to be 85%. Also, the Ratio IC50 turned out to be 7 in experiment [2] and 1 in experiment [3]. Moreover, in experiment [1], the inhibition worked out at 61%. At Acetylcholinesterase, the half-inhibitory concentration (IC50) came to 105 µM.

Consider `CNC(=O)Oc1ccccc1OCCCOc1ccc(C(F)(F)F)cc1`, for which, in experiment [1], the inhibition came out at 25%.

In the case of `CNC(=O)Oc1ccc(OC/C=C/COc2ccc(C(F)(F)F)cc2)cc1`, the inhibition in experiment [1] is 3%. On the same count and under the same terms, under `CNC(=O)Oc1cccc(OCCOc2ccc(C(F)(F)F)cc2)c1` stands 20%; under `CN(C)C(=O)Oc1ccc(OC/C=C/COc2ccc(C(F)(F)F)cc2)cc1`, 0%. On the same count and under the same terms, under `CN(C)C(=O)Oc1ccccc1OCCCOc1ccc(C(F)(F)F)cc1` stands 25%; under `CNC(=O)Oc1cccc(OC/C=C/COc2ccc([N+](=O)[O-])cc2)c1`, 45%.
